Reference: publication PMC10407542 (The Innovation, 2023)

What was measured:
S. aureus biofilm = experiment: Activity against mature S. aureus biofilm; assay type: cell-based, Staphylococcus aureus; conditions: treatment for 8 h
[1] = tested on: S.aureus infected skin wound; experiment: In vivo anti-infection study, S.aureus infected full-thickness wound model; design: species or system rat; conditions: SD rats, early stages, n = 5
Summary of the method: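 Rats bearing S. aureus-infected skin wounds were given PBS (control) or test compound. Wound beds were inspected visually for yellow pus in the early stages. Infection was confirmed by agar plate counts of tissue exudate from wound sites on day 3. Wound healing and wound size were followed over time. Mean ± SD, n = 5.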

N3-Arg-Trp-Arg-Trp-Arg-Trp-NH2 [AMP]
minimum eradication biofilm concentration (S. aureus biofilm): 1,280 μmol L^−1 | pyogenic infection (yellow pus) on the infected wound bed [1]: not observed
